ChEMBL document CHEMBL4007452, “Discovery of an Orally Selective Inhibitor of Signal Transducer and Activator of Transcription 3 Using Advanced Multiple Ligand Simultaneous Docking” (J Med Chem, 2017)
The source made the active and inactive calls. No cut-off for these calls is given here.

Tests used:
[1] = tested on: Mus musculus; assay: Toxicity in BALB/c nude mouse xenografted with […] S180 cells assessed as body weight loss at 1 mg/kg, ip after 13 days relative to vehicle control; format: organism-based; details: in vivo, 312 h
[2] = tested on: CCRF S-180; assay: Anticancer activity against […] cells xenografted in BALB/c nude mouse assessed as reduction in tumor weight at 1 mg/kg, ip measured after 21 days relative to vehicle control; format: functional; design: scale not given: the % may be the effect or the level left
Outline: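 Male mice, 4 weeks old, given s.c. flank S180 mouse sarcoma cells (3 x 10^6). From day 2, 10 mice per group received saline vehicle, oral drug at 5 mg/kg, or i.p. drug at 1 mg/kg, each dissolved in saline. Therapy ran 21 days; tumor weight and body weight were recorded.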

[3] = tested on: Mus musculus; assay: Toxicity in BALB/c nude mouse xenografted with […] S180 cells assessed as reduction in liver size at 1 mg/kg, ip after 21 days; format: organism-based; details: in vivo, 504 h
[4] = tested on: Mus musculus; assay: Toxicity in BALB/c nude mouse xenografted with […] S180 cells assessed as reduction in spleen size at 1 mg/kg, ip after 21 days; format: organism-based; details: in vivo, 504 h
[5] = tested on: Mus musculus; assay: Toxicity in BALB/c nude mouse xenografted with […] S180 cells assessed as reduction in kidney size at 1 mg/kg, ip after 21 days; format: organism-based; details: in vivo, 504 h
[6] = tested on: U2OS; assay: Antiproliferative activity against human U2OS cells after 24 hrs by MTT assay; format: functional, cell-based
Outline: (§1)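 Cells were seeded at 3000 per well and incubated 24 h at 37 °C. Compounds were added in triplicate with 10% FBS: 0.1-10 or 0.1-20 µM for cancer lines, 3.125-400 µM for MCF-10A. Viability was read by MTT absorbance at 595 nm, with IC50 fitted from the curves. DMSO stocks were 20 mM.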

[7] = Antiproliferative activity against human UW288-1 cells after 24 hrs by MTT assay; format: functional, cell-based; details: UW288-1, 24 h; outline: as §1
[8] = Antiproliferative activity against human BkPC-3 cells after 24 hrs by MTT assay; format: functional, cell-based; details: BkPC-3, 24 h; outline: as §1
[9] = tested on: MDA-MB-231; assay: Antiproliferative activity against human MDA-MB-231 cells after 24 hrs by MTT assay; format: functional, cell-based; details: MDA-MB-231, 24 h; outline: as §1
[10] = molecular target: Epidermal growth factor receptor (Homo sapiens) (UniProt P00533); assay: Inhibition of EGFR in human MDA-MB-231 cells assessed as reduction in p-Akt level at 2.5 to 5 uM after 12 hrs by immunoblot analysis; format: cell-based
Outline: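 MDA-MB-231 cells at 60–80% confluence were treated 12 h with 10% FBS at 2.5-10 µM or 2.5-5 µM, against a DMSO control. Whole-cell lysates were immunoblotted, with bands quantified as percent of control.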

[11] = Antiproliferative activity against human UW426 cells after 24 hrs by MTT assay; format: functional, cell-based; details: UW426, 24 h; outline: as §1
[12] = MRT (0 to t) in Sprague-Dawley rat plasma at 1 mg/kg, iv measured after 24 hrs by UPLC analysis; format: ADME, organism-based
Outline: (§2)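 Rat plasma sampled from 2 min to 24 h after a single i.v. (1 mg/kg) or p.o. (10 mg/kg) dose. Parameters were derived from the concentration-time profiles. The bioanalytical method was validated to FDA guidelines for selectivity, linearity, LLOQ, accuracy, precision, recovery, matrix effect and stability.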

[13] = tested on: Mus musculus; assay: Toxicity in BALB/c nude mouse xenografted with human MDA-MB-231 cells assessed as kidney damage at 40 mg/kg, po qd administered for 32 days by H&E staining based light microscopy; format: organism-based; details: in vivo, 768 h
Outline: (§3)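 6-week-old female athymic SPF BALB/c nude mice received 5 x 10^6 MDA-MB-231 cells s.c. in the flank. Oral treatment began once tumors reached about 100 mm3, with 8 mice per group and a saline vehicle control. […] Treatment lasted 32 days. Heart, liver, spleen, lung and kidney were fixed 48 h in 10% neutral-buffered formaldehyde, paraffin-embedded, cut at 5 µm, H&E-stained and examined by light microscopy.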

[14] = Tmax in Sprague-Dawley rat plasma at 1 mg/kg, iv measured after 24 hrs by UPLC analysis; format: ADME, organism-based
Outline: (§4)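 Rats dosed i.v. or p.o. Plasma concentrations followed from 2 min to 24 h after dosing. The bioanalytical method was validated to FDA guidelines for selectivity, linearity, LLOQ, accuracy, precision, recovery, matrix effect and stability.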

[15] = Initial plasma concentration in Sprague-Dawley rat at 1 mg/kg, iv measured after 24 hrs by UPLC analysis; format: ADME, organism-based; outline: as §2
[16] = Apparent volume of distribution in Sprague-Dawley rat plasma at 1 mg/kg, iv measured after 24 hrs by UPLC analysis; format: ADME, organism-based; details: read-out: Vz; outline: as §2
[17] = tested on: Rattus norvegicus; assay: AUMC (0 to t) in Sprague-Dawley rat plasma at 1 mg/kg, iv measured after 24 hrs by UPLC analysis; format: ADME, organism-based; details: in vivo; outline: as §2
[18] = tested on: Mus musculus; assay: Toxicity in BALB/c nude mouse xenografted with human MDA-MB-231 cells assessed as reduction in body weight at 40 mg/kg, po administered for 32 days; format: organism-based; details: in vivo, 768 h
Outline: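 MDA-MB-231 cells (5 x 10^6) were implanted s.c. in the flank of 6-week-old female athymic BALB/c nude mice. Oral dosing started at a tumor volume of about 100 mm3, with 8 mice per group and a saline vehicle control. […] Body weight was tracked over the 32-day treatment.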

[19] = MRT (0 to infinity) in Sprague-Dawley rat plasma at 1 mg/kg, iv measured after 24 hrs by UPLC analysis; format: ADME, organism-based; outline: as §2
[20] = Cmax in Sprague-Dawley rat plasma at 10 mg/kg, po measured after 24 hrs by UPLC analysis; format: ADME, organism-based; design: dose 10 mg/kg, route oral; outline: as §2
[21] = Terminal half life in Sprague-Dawley rat plasma at 10 mg/kg, po measured after 24 hrs by UPLC analysis; format: ADME, organism-based; details: read-out: beta t1/2 (converted); outline: as §4
[22] = tested on: MDA-MB-231; assay: Anticancer activity against human MDA-MB-231 cells xenografted in BALB/c nude mouse assessed as reduction in tumor volume at 40 mg/kg, po qd; format: functional, organism-based
Outline: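 Female athymic BALB/c nude mice, 6 weeks old, bearing s.c. flank MDA-MB-231 xenografts (5 x 10^6 cells). Dosing began at about 100 mm3 tumor volume; 8 mice per group, one tumor each. Drug was given orally in saline, with a saline vehicle control, for 32 days. Caliper L and W measured every other day; volume = 0.5236×L×W².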

[23] = tested on: Mus musculus; assay: Toxicity in BALB/c nude mouse xenografted with human MDA-MB-231 cells assessed as spleen damage at 40 mg/kg, po qd administered for 32 days by H&E staining based light microscopy; format: organism-based; details: in vivo, 768 h; outline: as §3
[24] = MRT (0 to infinity) in Sprague-Dawley rat plasma at 10 mg/kg, po measured after 24 hrs by UPLC analysis; format: ADME, organism-based; outline: as §2
[25] = tested on: Mus musculus; assay: Toxicity in BALB/c nude mouse xenografted with human MDA-MB-231 cells assessed as liver damage at 40 mg/kg, po qd administered for 32 days by H&E staining based light microscopy; format: organism-based; details: in vivo, 768 h; outline: as §3
[26] = AUC (0 to t) in Sprague-Dawley rat plasma at 1 mg/kg, iv measured after 24 hrs by UPLC analysis; format: ADME, organism-based; design: dose 1 mg/kg, time < 24 hr, route intravenous; outline: as §2
[27] = Oral bioavailability in Sprague-Dawley rat at 10 mg/kg measured after 24 hrs by UPLC analysis; format: ADME, organism-based; details: in vivo
[28] = tested on: Rattus norvegicus; assay: AUMC (0 to infinity) in Sprague-Dawley rat plasma at 1 mg/kg, iv measured after 24 hrs by UPLC analysis; format: ADME, organism-based; details: in vivo; outline: as §2
[29] = MRT (0 to t) in Sprague-Dawley rat plasma at 10 mg/kg, po measured after 24 hrs by UPLC analysis; format: ADME, organism-based; outline: as §2
[30] = tested on: Rattus norvegicus; assay: AUMC (0 to t) in Sprague-Dawley rat plasma at 10 mg/kg, po measured after 24 hrs by UPLC analysis; format: ADME, organism-based; details: in vivo; outline: as §2
[31] = tested on: Rattus norvegicus; assay: Apparent volume of distribution in Sprague-Dawley rat plasma at 10 mg/kg, po measured after 24 hrs by UPLC analysis; format: ADME, organism-based; details: in vivo; outline: as §2
[32] = Cmax in Sprague-Dawley rat plasma at 1 mg/kg, iv measured after 24 hrs by UPLC analysis; format: ADME, organism-based; design: dose 1 mg/kg, route intravenous; outline: as §2
[33] = AUC (0 to infinity) in Sprague-Dawley rat plasma at 10 mg/kg, po measured after 24 hrs by UPLC analysis; format: ADME, organism-based; design: dose 10 mg/kg, route oral, time infinity; outline: as §2
[34] = tested on: Mus musculus; assay: Toxicity in BALB/c nude mouse xenografted with human MDA-MB-231 cells assessed as heart damage at 40 mg/kg, po qd administered for 32 days by H&E staining based light microscopy; format: organism-based; details: in vivo, 768 h; outline: as §3
[35] = Tmax in Sprague-Dawley rat plasma at 10 mg/kg, po measured after 24 hrs by UPLC analysis; format: ADME, organism-based; outline: as §4
[36] = Terminal half life in Sprague-Dawley rat plasma at 1 mg/kg, iv measured after 24 hrs by UPLC analysis; format: ADME, organism-based; details: read-out: beta t1/2 (converted); outline: as §4
[37] = tested on: Rattus norvegicus; assay: AUMC (0 to infinity) in Sprague-Dawley rat plasma at 10 mg/kg, po measured after 24 hrs by UPLC analysis; format: ADME, organism-based; details: in vivo; outline: as §2
[38] = tested on: Mus musculus; assay: Toxicity in BALB/c nude mouse xenografted with human MDA-MB-231 cells assessed as lung damage at 40 mg/kg, po qd administered for 32 days by H&E staining based light microscopy; format: organism-based; details: in vivo, 768 h; outline: as §3
[39] = AUC (0 to infinity) in Sprague-Dawley rat plasma at 1 mg/kg, iv measured after 24 hrs by UPLC analysis; format: ADME, organism-based; design: dose 1 mg/kg, time infinity, route intravenous; outline: as §2
[40] = AUC (0 to t) in Sprague-Dawley rat plasma at 10 mg/kg, po measured after 24 hrs by UPLC analysis; format: ADME, organism-based; design: time < 24 hr, dose 10 mg/kg, route oral; outline: as §2

Epidermal growth factor receptor (Homo sapiens), sequence (P00533 whole entry): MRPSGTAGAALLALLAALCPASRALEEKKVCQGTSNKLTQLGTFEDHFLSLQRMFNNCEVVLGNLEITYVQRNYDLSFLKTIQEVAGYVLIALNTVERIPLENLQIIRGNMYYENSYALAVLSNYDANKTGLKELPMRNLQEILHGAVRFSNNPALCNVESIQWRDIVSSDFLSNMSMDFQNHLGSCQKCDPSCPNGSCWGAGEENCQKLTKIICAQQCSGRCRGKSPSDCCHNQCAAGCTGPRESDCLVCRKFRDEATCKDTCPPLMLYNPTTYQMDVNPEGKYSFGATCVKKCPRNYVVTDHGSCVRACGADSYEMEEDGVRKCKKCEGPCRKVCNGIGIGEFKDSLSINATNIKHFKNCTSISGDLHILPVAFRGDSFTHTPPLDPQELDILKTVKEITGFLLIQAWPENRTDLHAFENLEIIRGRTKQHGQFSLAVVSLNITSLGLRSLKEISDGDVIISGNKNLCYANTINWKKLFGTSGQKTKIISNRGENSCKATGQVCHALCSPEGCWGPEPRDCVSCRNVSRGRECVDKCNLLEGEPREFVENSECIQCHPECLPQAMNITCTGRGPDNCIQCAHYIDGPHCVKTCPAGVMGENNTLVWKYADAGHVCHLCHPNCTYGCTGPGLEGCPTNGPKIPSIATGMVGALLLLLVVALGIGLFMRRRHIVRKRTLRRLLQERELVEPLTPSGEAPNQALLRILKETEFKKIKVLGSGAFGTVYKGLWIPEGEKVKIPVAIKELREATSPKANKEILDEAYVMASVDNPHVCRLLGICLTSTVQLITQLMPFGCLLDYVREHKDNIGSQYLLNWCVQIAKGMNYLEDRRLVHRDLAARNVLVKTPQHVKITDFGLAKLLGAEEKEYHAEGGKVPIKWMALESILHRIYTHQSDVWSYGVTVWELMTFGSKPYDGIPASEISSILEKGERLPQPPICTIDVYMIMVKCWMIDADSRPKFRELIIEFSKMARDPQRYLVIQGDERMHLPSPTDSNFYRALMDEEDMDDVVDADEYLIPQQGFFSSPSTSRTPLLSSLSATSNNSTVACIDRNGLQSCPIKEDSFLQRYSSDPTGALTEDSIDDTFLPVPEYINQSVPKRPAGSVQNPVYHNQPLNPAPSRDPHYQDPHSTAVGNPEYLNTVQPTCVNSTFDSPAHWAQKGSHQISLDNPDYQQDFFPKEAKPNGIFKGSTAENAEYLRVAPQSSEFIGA

For `COc1cccc2c1C(=O)c1c(O)c3c(c(O)c1C2=O)C[C@@](O)(C(=O)CO)C[C@@H]3O[C@H]1C[C@H](N)[C@H](O)[C@H](C)O1` [DOXORUBICIN], the Activity [1] was 21.01%, the Activity [2] was 52.23% and the Activity [3] was “Toxic”. For the same compound, the Activity [4] was “Toxic” and the Activity [5] was “Toxic”.

`CN(CC(=O)N(Cc1ccc(C2CCCCC2)cc1)c1ccc(C(=O)O)c(O)c1)S(=O)(=O)c1c(F)c(F)c(F)c(F)c1F` showed an IC50 [6] of 8.3 µM, an IC50 [7] of 9.8 µM and an IC50 [8] of 6.9 µM. For the same compound, the IC50 [9] was 6.8 µM, the inhibition [10] was “Active” and the IC50 [11] was 10.2 µM.

With `COc1cc2ncnc(Nc3ccc(F)c(Cl)c3)c2cc1OCCCN1CCOCC1` [GEFITINIB] the MRT last at 24 h [12] was 2.12 h, the Activity [13] was “Non-Toxic” and the Tmax [14] was 1.98 min. It also gave a C0 at 24 h [15] of 715 ng/mL, a Vd [16] of 6.68 L/kg and an AUMCt [17] of 1098 hr2.ng/ml. The Activity [18] was “Non-Toxic”, the MRT inf [19] was 2.4 h and the Cmax [20] was 1200 ng/mL. The half-life [21] was 2.17 h, the Activity [22] was “Active” and the Activity [23] was “Non-Toxic”. For the same compound, the MRT inf [24] was 2.49 h, the Activity [25] was “Non-Toxic” and the AUC(0-t) at 24 h [26] was 491 ng·h/mL. For the same compound, the bioavailability [27] was 47.4%, the AUMC [28] was 1261.5 hr2.ng/ml and the MRT last at 24 h [29] was 2.4 h. For the same compound, the AUMCt [30] was 5649.7 hr2.ng/ml, the Vz [31] was 13.2387 L/kg and the Cmax [32] was 621 ng/mL. The AUC(0-inf) [33] was 2370 ng·h/mL, the Activity [34] was “Non-Toxic” and the Tmax [35] was 1 h. For the same compound, the half-life [36] was 2.39 h, the AUMC [37] was 5903.9 hr2.ng/ml and the Activity [38] was “Non-Toxic”. For the same compound, the AUC(0-inf) [39] was 501 ng·h/mL and the AUC(0-t) at 24 h [40] was 2360 ng·h/mL.
